Assay results taken from PMC6247064 (Cancer Science, 2018).

Test system: Japanese patients with advanced solid tumors
Assay: Phase 1 study: safety, tolerability, DLT and treatment-emergent adverse events
Assay type: in vivo, human
Outline: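 Open-label single-arm dose levels of 80 or 105 mg/m2 IV were given on day 1 of 14-day cycles, with at most 6 patients per level. Adverse events were graded by CTCAE v4.03. DLTs were related events in cycle 1 meeting predefined hematologic or nonhematologic criteria. Tolerability required a cycle 1 DLT rate <33%. Primary G-CSF prophylaxis was barred during DLT evaluation; G-CSF was allowed for treatment-emergent neutropenia and as secondary prophylaxis.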

Structure (SMILES): COc1cccc(OCCCN)c1-c1cc(Nc2cnc(C#N)cn2)n[nH]1 [Prexasertib]
- Serious AE reported in one patient (80 mg/m^2, 2 (anemia and thrombocytopenia) related to study treatment, constipation not): 3 serious AE
- TEAE related to study treatment: Anemia (80 mg/m^2 N = 6, Any grade): 3 (50.0) n (%)
- TEAE related to study treatment: Any (80 mg/m^2 N = 6, Any grade): 6 (100) n (%)
- TEAE related to study treatment: Atrial fibrillation (80 mg/m^2 N = 6, Any grade): 1 (16.7) n (%)
- TEAE related to study treatment: Constipation (80 mg/m^2 N = 6, Any grade): 2 (33.3) n (%)
- TEAE related to study treatment: ECG QT prolonged (80 mg/m^2 N = 6, Any grade): 2 (33.3) n (%)
- TEAE related to study treatment: Fatigue (80 mg/m^2 N = 6, Any grade): 1 (16.7) n (%)
- TEAE related to study treatment: Febrile neutropenia (80 mg/m^2 N = 6, Any grade): 1 (16.7) n (%)
- TEAE related to study treatment: Headache (80 mg/m^2 N = 6, Any grade): 0 n (%)
- TEAE related to study treatment: Hypocalcemia (80 mg/m^2 N = 6, Any grade): 0 n (%)
- TEAE related to study treatment: Leukopenia (80 mg/m^2 N = 6, Any grade): 6 (100) n (%)
- TEAE related to study treatment: Lung infection (80 mg/m^2 N = 6, Any grade): 1 (16.7) n (%)
- TEAE related to study treatment: Lymphocytopenia (80 mg/m^2 N = 6, Any grade): 2 (33.3) n (%)
- TEAE related to study treatment: Nausea (80 mg/m^2 N = 6, Any grade): 2 (33.3) n (%)
- TEAE related to study treatment: Neutropenia (80 mg/m^2 N = 6, Any grade): 5 (83.3) n (%)
- TEAE related to study treatment: Pyrexia (80 mg/m^2 N = 6, Any grade): 1 (16.7) n (%)
- TEAE related to study treatment: Rash (80 mg/m^2 N = 6, Any grade): 1 (16.7) n (%)
- TEAE related to study treatment: Rash maculopapular (80 mg/m^2 N = 6, Any grade): 1 (16.7) n (%)
- TEAE related to study treatment: SVE (supraventricular extrasystoles) (80 mg/m^2 N = 6, Any grade): 1 (16.7) n (%)
- TEAE related to study treatment: Stomatitis (80 mg/m^2 N = 6, Any grade): 1 (16.7) n (%)
- TEAE related to study treatment: Thrombocytopenia (80 mg/m^2 N = 6, Any grade): 4 (66.7) n (%)
- TEAE related to study treatment: Anemia (80 mg/m^2 N = 6, Grade 3): 1 (16.7) n (%)
- TEAE related to study treatment: Any (80 mg/m^2 N = 6, Grade 3): 2 (33.3) n (%)
- TEAE related to study treatment: Atrial fibrillation (80 mg/m^2 N = 6, Grade 3): 0 n (%)
- TEAE related to study treatment: Constipation (80 mg/m^2 N = 6, Grade 3): 0 n (%)
- TEAE related to study treatment: ECG QT prolonged (80 mg/m^2 N = 6, Grade 3): 0 n (%)
- TEAE related to study treatment: Fatigue (80 mg/m^2 N = 6, Grade 3): 0 n (%)
- TEAE related to study treatment: Febrile neutropenia (80 mg/m^2 N = 6, Grade 3): 0 n (%)
- TEAE related to study treatment: Headache (80 mg/m^2 N = 6, Grade 3): 0 n (%)
- TEAE related to study treatment: Hypocalcemia (80 mg/m^2 N = 6, Grade 3): 0 n (%)
- TEAE related to study treatment: Leukopenia (80 mg/m^2 N = 6, Grade 3): 1 (16.7) n (%)
- TEAE related to study treatment: Lung infection (80 mg/m^2 N = 6, Grade 3): 0 n (%)
- TEAE related to study treatment: Lymphocytopenia (80 mg/m^2 N = 6, Grade 3): 1 (16.7) n (%)
- TEAE related to study treatment: Nausea (80 mg/m^2 N = 6, Grade 3): 0 n (%)
- TEAE related to study treatment: Neutropenia (80 mg/m^2 N = 6, Grade 3): 1 (16.7) n (%)
- TEAE related to study treatment: Pyrexia (80 mg/m^2 N = 6, Grade 3): 0 n (%)
- TEAE related to study treatment: Rash (80 mg/m^2 N = 6, Grade 3): 0 n (%)
- TEAE related to study treatment: Rash maculopapular (80 mg/m^2 N = 6, Grade 3): 0 n (%)
- TEAE related to study treatment: SVE (supraventricular extrasystoles) (80 mg/m^2 N = 6, Grade 3): 0 n (%)
- TEAE related to study treatment: Stomatitis (80 mg/m^2 N = 6, Grade 3): 0 n (%)
- TEAE related to study treatment: Thrombocytopenia (80 mg/m^2 N = 6, Grade 3): 2 (33.3) n (%)
- TEAE related to study treatment: Anemia (80 mg/m^2 N = 6, Grade 3 + 4): 2 (33.3) n (%)
- TEAE related to study treatment: Any (80 mg/m^2 N = 6, Grade 3 + 4): 6 (100) n (%)
- TEAE related to study treatment: Atrial fibrillation (80 mg/m^2 N = 6, Grade 3 + 4): 0 n (%)
- TEAE related to study treatment: Constipation (80 mg/m^2 N = 6, Grade 3 + 4): 0 n (%)
- TEAE related to study treatment: ECG QT prolonged (80 mg/m^2 N = 6, Grade 3 + 4): 0 n (%)
- TEAE related to study treatment: Fatigue (80 mg/m^2 N = 6, Grade 3 + 4): 0 n (%)
- TEAE related to study treatment: Febrile neutropenia (80 mg/m^2 N = 6, Grade 3 + 4): 1 (16.7) n (%)
- TEAE related to study treatment: Headache (80 mg/m^2 N = 6, Grade 3 + 4): 0 n (%)
- TEAE related to study treatment: Hypocalcemia (80 mg/m^2 N = 6, Grade 3 + 4): 0 n (%)
- TEAE related to study treatment: Leukopenia (80 mg/m^2 N = 6, Grade 3 + 4): 4 (66.7) n (%)
- TEAE related to study treatment: Lung infection (80 mg/m^2 N = 6, Grade 3 + 4): 0 n (%)
- TEAE related to study treatment: Lymphocytopenia (80 mg/m^2 N = 6, Grade 3 + 4): 1 (16.7) n (%)
- TEAE related to study treatment: Nausea (80 mg/m^2 N = 6, Grade 3 + 4): 0 n (%)
- TEAE related to study treatment: Neutropenia (80 mg/m^2 N = 6, Grade 3 + 4): 4 (66.7) n (%)
- TEAE related to study treatment: Pyrexia (80 mg/m^2 N = 6, Grade 3 + 4): 0 n (%)
- TEAE related to study treatment: Rash (80 mg/m^2 N = 6, Grade 3 + 4): 0 n (%)
- TEAE related to study treatment: Rash maculopapular (80 mg/m^2 N = 6, Grade 3 + 4): 0 n (%)
- TEAE related to study treatment: SVE (supraventricular extrasystoles) (80 mg/m^2 N = 6, Grade 3 + 4): 0 n (%)
- TEAE related to study treatment: Stomatitis (80 mg/m^2 N = 6, Grade 3 + 4): 0 n (%)
- TEAE related to study treatment: Thrombocytopenia (80 mg/m^2 N = 6, Grade 3 + 4): 3 (50.0) n (%)
- TEAE related to study treatment: Anemia (80 mg/m^2 N = 6, Grade 4): 1 (16.7) n (%)
- TEAE related to study treatment: Any (80 mg/m^2 N = 6, Grade 4): 4 (66.7) n (%)
- TEAE related to study treatment: Atrial fibrillation (80 mg/m^2 N = 6, Grade 4): 0 n (%)
- TEAE related to study treatment: Constipation (80 mg/m^2 N = 6, Grade 4): 0 n (%)
- TEAE related to study treatment: ECG QT prolonged (80 mg/m^2 N = 6, Grade 4): 0 n (%)
- TEAE related to study treatment: Fatigue (80 mg/m^2 N = 6, Grade 4): 0 n (%)
